Measured values reported in ChEMBL document CHEMBL5036380, “New Highly Potent NLRP3 Inhibitors: Furanochalcone Velutone F Analogues” (ACS Med Chem Lett, 2022).
Activity calls are given as the source filed them. No cut-off for these calls is given here.

What was measured:
THP-1 [1] = test: Antiinflammatory activity in human THP-1 cells assessed as inhibition of LPS/nigericin-induced IL-1beta secretion in LPS stimulation followed by pretreatment for 40 min before induced with nigericin for 40 min measured by western blot analysis; type: functional, cell-based; settings: time 80.0 min
Method in brief: (§1)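 PMA-differentiated THP-1 cells were primed with LPS, exposed to graded compound doses for 40 min, then given nigericin for 40 min. Supernatants were immunoblotted for IL-1β and caspase-1. Cell extracts were immunoblotted for NLRP3, pro-IL-1β and pro-caspase-1.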

THP-1 [2] = test: Antiinflammatory activity in human THP-1 cells assessed as blockade of caspase 1 p20 in LPS stimulation followed by pretreatment for 40 min before induced with nigericin for 40 min measured by western blot analysis; type: functional, cell-based; settings: time 80.0 min; method in brief: as §1
[3] = target: NACHT, LRR and PYD domains-containing protein 3 (Homo sapiens) (UniProt Q96P20); test: Inhibition of NLRP3 inflammasome activation in LPS/nigericin-treated human THP-1 cells assessed as LPS-induced IL-1beta secretion in LPS stimulation followed by pretreatment for 40 min before induced with nigericin for 40 min measured by western blot analysis; type: cell-based; settings: time 80.0 min; method in brief: as §1
Chain of NACHT, LRR and PYD domains-containing protein 3 (Homo sapiens) (Q96P20 whole entry, the tested form may be a part): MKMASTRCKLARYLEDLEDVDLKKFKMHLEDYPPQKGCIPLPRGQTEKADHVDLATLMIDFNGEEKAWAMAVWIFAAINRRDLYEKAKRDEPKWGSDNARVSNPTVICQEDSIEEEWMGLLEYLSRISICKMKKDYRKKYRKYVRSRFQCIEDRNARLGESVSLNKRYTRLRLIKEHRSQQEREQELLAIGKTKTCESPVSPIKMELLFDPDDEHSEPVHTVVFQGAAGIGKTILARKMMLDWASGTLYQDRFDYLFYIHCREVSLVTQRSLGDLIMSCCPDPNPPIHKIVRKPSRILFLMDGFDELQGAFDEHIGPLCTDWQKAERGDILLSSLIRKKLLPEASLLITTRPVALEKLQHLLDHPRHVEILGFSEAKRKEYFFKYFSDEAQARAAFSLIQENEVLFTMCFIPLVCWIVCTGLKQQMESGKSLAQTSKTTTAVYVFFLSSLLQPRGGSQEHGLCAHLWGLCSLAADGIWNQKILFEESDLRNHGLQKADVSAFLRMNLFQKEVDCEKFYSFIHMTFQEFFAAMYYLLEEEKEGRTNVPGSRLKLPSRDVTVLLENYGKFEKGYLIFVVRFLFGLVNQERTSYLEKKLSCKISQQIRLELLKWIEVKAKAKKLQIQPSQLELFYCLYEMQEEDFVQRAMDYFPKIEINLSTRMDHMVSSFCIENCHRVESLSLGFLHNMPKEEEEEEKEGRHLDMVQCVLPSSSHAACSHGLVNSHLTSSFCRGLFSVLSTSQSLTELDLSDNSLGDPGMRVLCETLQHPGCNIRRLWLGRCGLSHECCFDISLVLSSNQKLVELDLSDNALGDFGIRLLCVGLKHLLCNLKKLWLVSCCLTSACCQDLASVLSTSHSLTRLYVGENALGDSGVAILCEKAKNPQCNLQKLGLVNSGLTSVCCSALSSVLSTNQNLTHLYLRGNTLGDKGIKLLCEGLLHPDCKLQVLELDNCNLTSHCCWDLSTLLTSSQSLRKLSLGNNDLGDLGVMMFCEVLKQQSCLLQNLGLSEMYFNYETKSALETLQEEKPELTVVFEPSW

[4] = target: NLR family CARD domain-containing protein 4 (Homo sapiens) (UniProt Q9NPP4); test: Inhibition of NLRC4 inflammasome activation in LPS-induced human THP-1 cells at 3 to 5uM for 40 mins followed by flagellin stimulation for 6 h by ELISA; type: cell-based
Chain of NLR family CARD domain-containing protein 4 (Homo sapiens) (Q9NPP4 whole entry, the tested form may be a part): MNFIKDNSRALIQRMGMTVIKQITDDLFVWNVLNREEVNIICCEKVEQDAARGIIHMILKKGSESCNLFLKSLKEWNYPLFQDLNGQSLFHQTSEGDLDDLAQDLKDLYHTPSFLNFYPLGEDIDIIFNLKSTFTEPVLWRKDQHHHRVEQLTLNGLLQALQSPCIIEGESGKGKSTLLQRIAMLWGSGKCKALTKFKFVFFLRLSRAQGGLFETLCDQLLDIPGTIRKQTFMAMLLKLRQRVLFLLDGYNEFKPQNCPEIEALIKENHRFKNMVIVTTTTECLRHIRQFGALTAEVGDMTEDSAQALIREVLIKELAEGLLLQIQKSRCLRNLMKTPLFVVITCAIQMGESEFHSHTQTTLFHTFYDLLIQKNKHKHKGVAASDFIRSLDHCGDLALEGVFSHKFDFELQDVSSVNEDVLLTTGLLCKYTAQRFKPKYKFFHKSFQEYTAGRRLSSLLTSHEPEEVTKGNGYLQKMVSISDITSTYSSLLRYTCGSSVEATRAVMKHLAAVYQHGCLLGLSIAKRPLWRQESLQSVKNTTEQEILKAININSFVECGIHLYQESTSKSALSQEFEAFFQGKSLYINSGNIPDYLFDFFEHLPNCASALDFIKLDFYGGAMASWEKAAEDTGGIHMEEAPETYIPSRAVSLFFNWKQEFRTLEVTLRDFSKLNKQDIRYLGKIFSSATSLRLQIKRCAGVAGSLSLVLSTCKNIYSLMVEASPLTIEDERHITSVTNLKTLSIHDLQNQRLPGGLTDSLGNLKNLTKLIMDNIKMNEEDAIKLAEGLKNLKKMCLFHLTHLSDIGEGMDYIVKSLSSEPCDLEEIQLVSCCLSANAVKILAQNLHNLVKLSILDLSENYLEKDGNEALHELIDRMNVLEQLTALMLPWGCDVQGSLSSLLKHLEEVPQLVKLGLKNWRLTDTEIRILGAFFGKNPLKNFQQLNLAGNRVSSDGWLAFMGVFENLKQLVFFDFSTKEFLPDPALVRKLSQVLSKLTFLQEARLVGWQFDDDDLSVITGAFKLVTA

THP-1 [5] = test: Effect on NLRP3 expression in LPS-stimulated human THP-1 cells at 1 uM preincubated for 40 mins followed by LPS stimulation and measured after 3 hrs by Western blot analysis; type: functional, cell-based
Method in brief: (§2)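 THP-1 cells were given compound for 40 min, then primed with LPS for 3 h. Medium supernatant was analysed for TNF-α. Cell extracts were immunoblotted for pro-IL-1β and NLRP3.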

THP-1 [6] = test: Effect on IL-1beta expression in LPS-stimulated human THP-1 cells at 1 uM preincubated for 40 mins followed by LPS stimulation and measured after 3 hrs by Western blot analysis; type: functional, cell-based; settings: time 220.0 min; method in brief: as §2
THP-1 [7] = test: Effect on NLRP3 expression in LPS-stimulated human THP-1 cells preincubated for 40 mins followed by LPS addition and measured after 3 hrs by Western blot analysis; type: functional, cell-based; settings: time 220.0 min; method in brief: as §2
[8] = target: NACHT, LRR and PYD domains-containing protein 3 (Homo sapiens) (UniProt Q96P20); test: Binding affinity to NLRP3 in LPS stimulated human THP-1cells assessed as prevention of pronase-mediated protein degradation at 0.01 to 1mM incubated 50 mins before pronase treatment by label-free DARTS assay
Method in brief: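 Drug affinity responsive target stability: THP-1 lysates were incubated with compound (0.01–1 mM), then digested with pronase. NLRP3 remaining was detected by immunoblot.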

[9] = target: NACHT, LRR and PYD domains-containing protein 3 (Homo sapiens) (UniProt Q96P20); test: Inhibition of NLRP3 in human THP-1cells assessed as increase in thermal stability at 0.5 to 5 uM at 57 deg C measured by cellular thermal shift assay; settings: dose 0.5-5 µM
[10] = AUC (0 to t) in Sprague-Dawley rat at 90 mg/kg, po measured up to 24 hrs by LC-MS/MS analysis; type: ADME, organism-based; design: route oral, dose 90 mg/kg, time <=24; settings: in vivo
Method in brief: (§3)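 Single doses given intravenously (10 mg/kg) or orally (10, 30, 90 mg/kg); plasma levels quantified by LC/MS/MS at multiple time points. Parameters reported as mean values: AUC0–t, CL, Cmax, T1/2, Tmax, and %F based on AUC.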

[11] = Half life in Sprague-Dawley rat at 30 mg/kg, po measured up to 24 hrs by LC-MS/MS analysis; type: ADME, organism-based; settings: in vivo; method in brief: as §3
THP-1 [12] = test: Antiinflammatory activity in human THP-1 cells assessed as inhibition of LPS-induced IL-1beta secretion in LPS stimulation for 3 hrs followed by pretreatment at 2uM for 40 min before induced with nigericin for 40 min measured by ELISA; type: functional; settings: THP-1, 1.333 h, time 80 min
Method in brief: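 THP-1 cells (2 × 10^5 cells/mL) differentiated with PMA (100 ng/mL) for 24 h. Next day, primed with LPS (1 μg/mL) for 3 h, then compound for 40 min, then nigericin (10 μM) for 40 min. IL-1β in supernatant measured by ELISA; % inhibition as mean ± SD of three independent experiments. The single-concentration screen used 2 μM.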

inhibition [3]: inactive
inhibition [4]: Dose-Dependent Effect
Activity [8]: Dose-Dependent Effect
inhibition [9]: Dose-Dependent Effect
AUC(0-t) at 24 h [10]: 23.5 ng·h/mL
half-life [11]: 7.92 h
SMILES: COc1cc(/C=C/C(=O)c2ccc(F)cc2)c(OC)cc1Br
Activity (THP-1 [1]): Dose-Dependent Effect
Activity (THP-1 [2]): Dose-Dependent Effect
Activity (THP-1 [5]): inactive
Activity (THP-1 [6]): inactive
Activity (THP-1 [7]): inactive
inhibition at 2 µM (THP-1 [12]): 108%
